Legend:
[1] = biological target: Human immunodeficiency virus type 1 protease (Human immunodeficiency virus 1, UniProt Q72874); assay: Binding affinity against HIV-1 protease
[2] = Median cell culture toxic dose was evaluated against H9 cell line; assay type: ADME, cell-based; conditions: human, H9 cells; read-out: CCTD50
[3] = system: Human immunodeficiency virus 1; assay: Antiviral activity in HIV-1 infected H9 cells; assay type: functional; conditions: Human immunodeficiency virus 1, H9; read-out: ED50 (the source's name)
How it was run: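 H9 cells infected with HIV-1 IIIB at MOI about 0.005, spun down (200g, 10 min), resuspended at 8 × 10^5 cells/mL in RPMI Complete and mixed with compound; final DMSO 0.1%, triplicate per concentration. After 5 days at 37 °C in 5% CO2, supernatant p24 antigen was measured by ELISA. ED50 is the drug amount that reduces p24 by 50% versus DMSO drug-free controls.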

Structure (SMILES)	Ki [1] [nM]	EC50 [3] [nM]	CC50 [2] [nM]
O=c1c2c(oc(O)c1C(c1ccccc1)C1CC1)CCCCCC2 (configuration not stated)	15	–	–
CCCCC(c1cccc(NS(=O)(=O)c2ccc(F)cc2)c1)c1c(O)c2c(oc1=O)CCCCCC2 (configuration not stated)	6.1	> 10000	> 30000
Cc1ccc(S(=O)(=O)Nc2cccc(C(c3c(O)c4c(oc3=O)CCCCCC4)C3CC3)c2)cc1 (configuration not stated)	3.3	3600	> 30000
CC(C)C(c1cccc(NS(=O)(=O)c2cn(C)cn2)c1)c1c(O)c2c(oc1=O)CCCCCC2 (configuration not stated)	0.5	2500	> 30000
CCC(c1ccccc1)c1c(O)c2ccccc2oc1=O (configuration not stated) [PHENPROCOUMON]	0.8	–	–
CCCCC(c1cccc(NS(=O)(=O)c2ccc(C#N)cc2)c1)c1c(O)c2c(oc1=O)CCCCCC2 (configuration not stated)	2.1	7600	> 30000
CCS(=O)(=O)Nc1cccc(C(c2c(O)c3c(oc2=O)CCCCC3)C2CC2)c1 (configuration not stated)	63	–	–
CC(C)C(c1cccc(NS(=O)(=O)c2cccc3cccnc23)c1)c1c(O)c2c(oc1=O)CCCCCC2 (configuration not stated)	4.2	> 10000	> 30000
Cn1cnc(S(=O)(=O)Nc2cccc([C@H](c3c(O)c4c(oc3=O)CCCCCC4)C3CC3)c2)c1	0.08	–	> 30000
O=c1c2c(oc(O)c1C(c1cccc(NS(=O)(=O)c3ccc(Cl)c(Cl)c3Cl)c1)C1CC1)CCCCCC2 (configuration not stated)	8.8	4100	> 30000
CC(C)CC(c1cccc(NS(=O)(=O)c2cn(C)cn2)c1)c1c(O)c2c(oc1=O)CCCCCC2 (configuration not stated)	0.086	1300	> 30000
CC(C)(C)c1ccc(S(=O)(=O)Nc2cccc(C(c3c(O)c4c(oc3=O)CCCCCC4)C3CC3)c2)cc1 (configuration not stated)	32	> 10000	> 30000
CN(C)c1ccc(S(=O)(=O)Nc2cccc(C(c3c(O)c4c(oc3=O)CCCCCC4)C3CC3)c2)cc1 (configuration not stated)	2.8	8700	> 30000
Nc1cccc(S(=O)(=O)Nc2cccc(C(c3c(O)c4c(oc3=O)CCCCCC4)C3CC3)c2)c1 (configuration not stated)	2.3	6300	> 30000
NC(=O)c1ccc(S(=O)(=O)Nc2cccc(C(c3c(O)c4c(oc3=O)CCCCCC4)C3CC3)c2)cc1 (configuration not stated)	1.9	5800	> 30000
CC(C)C(c1cccc(NS(=O)(=O)c2ccc(Cl)cc2)c1)c1c(O)c2c(oc1=O)CCCCCC2 (configuration not stated)	18	> 10000	> 30000
CC(C)S(=O)(=O)Nc1cccc(C(c2c(O)c3c(oc2=O)CCCCCC3)C2CC2)c1 (configuration not stated)	33	–	–
CC(C)CC(c1cccc(NS(=O)(=O)c2ccc(C#N)cc2)c1)c1c(O)c2c(oc1=O)CCCCCC2 (configuration not stated)	1.5	6100	> 30000
Cn1cnc(S(=O)(=O)Nc2cccc(C(c3c(O)c4c(oc3=O)CCCCCC4)C3CC3)c2)c1 (configuration not stated)	1.6	2700	> 100000
CCC(c1cccc(NS(=O)(=O)c2ccc(Cl)cc2)c1)c1c(O)c2c(oc1=O)CCCCCC2 (configuration not stated)	3.5	4700	> 30000

Structure (SMILES)	Ki [1] [nM]	EC50 [3] [nM]	CC50 [2] [nM]
CC(C)CC(c1cccc(NS(=O)(=O)c2cccnc2)c1)c1c(O)c2c(oc1=O)CCCCCC2 (configuration not stated)	9.3	> 10000	> 30000
Cc1cccc(S(=O)(=O)Nc2cccc(C(c3c(O)c4c(oc3=O)CCCCCC4)C3CC3)c2)c1 (configuration not stated)	5.3	4000	> 30000
CC(C)CC(c1cccc(NS(=O)(=O)c2cccc3cccnc23)c1)c1c(O)c2c(oc1=O)CCCCCC2 (configuration not stated)	3.3	> 10000	> 30000
CCCCS(=O)(=O)Nc1cccc(C(c2c(O)c3c(oc2=O)CCCCCC3)C2CC2)c1 (configuration not stated)	4.6	–	–
CS(=O)(=O)Nc1cccc(C(c2c(O)c3c(oc2=O)CCCCCC3)C2CC2)c1 (configuration not stated)	11	–	–
O=c1c2c(oc(O)c1C(c1cccc(NS(=O)(=O)c3ccccc3C(F)(F)F)c1)C1CC1)CCCCCC2 (configuration not stated)	21	–	> 30000
O=c1c2c(oc(O)c1C(c1cccc(NS(=O)(=O)c3cc(Cl)ccc3Cl)c1)C1CC1)CCCCCC2 (configuration not stated)	74	–	> 30000
CC(C)(C)OC(=O)NCCC(=O)Nc1cccc(C(c2c(O)c3c(oc2=O)CCCCCC3)C2CC2)c1 (configuration not stated)	–	33000	–
Cc1ccccc1S(=O)(=O)Nc1cccc(C(c2c(O)c3c(oc2=O)CCCCCC3)C2CC2)c1 (configuration not stated)	9.3	–	> 30000
CCCCOc1ccc(S(=O)(=O)Nc2cccc(C(c3c(O)c4c(oc3=O)CCCCCC4)C3CC3)c2)cc1 (configuration not stated)	18	–	> 30000
O=c1c2c(oc(O)c1C(c1cccc(NS(=O)(=O)c3ccc(Cl)cc3Cl)c1)C1CC1)CCCCCC2 (configuration not stated)	6.2	–	> 30000
Nc1ccc(S(=O)(=O)Nc2cccc(C(c3c(O)c4c(oc3=O)CCCCCC4)C3CC3)c2)cc1 (configuration not stated)	6.9	–	> 30000
C=CS(=O)(=O)Nc1cccc(C(c2c(O)oc3c(c2=O)CCCCC3)C2CC2)c1 (configuration not stated)	> 200	–	–
CCCc1ccc(S(=O)(=O)Nc2cccc(C(c3c(O)c4c(oc3=O)CCCCCC4)C3CC3)c2)cc1 (configuration not stated)	11	–	> 30000
O=c1c2c(oc(O)c1C(c1cccc(NS(=O)(=O)C3CCCCC3)c1)C1CC1)CCCCCC2 (configuration not stated)	3.6	–	–
CCc1ccc(S(=O)(=O)Nc2cccc(C(c3c(O)c4c(oc3=O)CCCCCC4)C3CC3)c2)cc1 (configuration not stated)	5	–	> 30000
O=c1c2c(oc(O)c1C(c1cccc(NS(=O)(=O)c3ccc(C(F)(F)F)c(C(F)(F)F)c3)c1)C1CC1)CCCCCC2 (configuration not stated)	47	–	> 30000
CC(C)c1ccc(S(=O)(=O)Nc2cccc(C(c3c(O)c4c(oc3=O)CCCCCC4)C3CC3)c2)cc1 (configuration not stated)	13	–	> 30000
C=CS(=O)(=O)Nc1cccc(C(c2c(O)oc3c(c2=O)CCCCCC3)C2CC2)c1 (configuration not stated)	18	–	–

Second part, led by results:

Ki [1] [nM]	EC50 [3] [nM]	Structure (SMILES)	CC50 [2] [nM]
0.9	7200	O=c1c2c(oc(O)c1[C@@H](c1cccc(NS(=O)(=O)c3cccc4cccnc34)c1)C1CC1)CCCCCC2	> 30000
7.4	> 10000	N#Cc1ccccc1S(=O)(=O)Nc1cccc(C(c2c(O)oc3c(c2=O)CCCCCC3)C2CC2)c1 (configuration not stated)	> 30000
6	–	CCCCCCCCS(=O)(=O)Nc1cccc(C(c2c(O)c3c(oc2=O)CCCCCC3)C2CC2)c1 (configuration not stated)	–
120	–	CS(=O)(=O)Nc1cccc(C(c2c(O)c3c(oc2=O)CCCCC3)C2CC2)c1 (configuration not stated)	–
2.7	3200	O=c1c2c(oc(O)c1C(c1cccc(NS(=O)(=O)c3cccc(Cl)c3)c1)C1CC1)CCCCCC2 (configuration not stated)	> 30000
3.9	–	O=c1c2c(oc(O)c1C(c1cccc(NS(=O)(=O)CCc3ccccc3)c1)C1CC1)CCCCCC2 (configuration not stated)	–
2.7	3100	O=c1c2c(oc(O)c1C(c1cccc(NS(=O)(=O)c3ccc([N+](=O)[O-])cc3)c1)C1CC1)CCCCCC2 (configuration not stated)	> 30000
4.7	4200	O=c1c2c(oc(O)c1C(c1cccc(NS(=O)(=O)c3cccc([N+](=O)[O-])c3)c1)C1CC1)CCCCCC2 (configuration not stated)	> 30000
2.2	> 10000	CCCC(c1cccc(NS(=O)(=O)c2cccnc2)c1)c1c(O)c2c(oc1=O)CCCCCC2 (configuration not stated)	> 30000
4	3400	O=c1c2c(oc(O)c1C(c1cccc(NS(=O)(=O)c3ccc(OC(F)(F)F)cc3)c1)C1CC1)CCCCCC2 (configuration not stated)	> 30000
7.6	> 3000	O=c1c2c(oc(O)c1C(c1cccc(NS(=O)(=O)c3cccc(Cl)c3Cl)c1)C1CC1)CCCCCC2 (configuration not stated)	> 30000
0.8	1700	O=c1c2c(oc(O)c1C(c1cccc(NS(=O)(=O)c3ncccn3)c1)C1CC1)CCCCCC2 (configuration not stated)	> 30000
2.2	4600	O=c1c2c(oc(O)c1C(c1cccc(NS(=O)(=O)c3ccccn3)c1)C1CC1)CCCCCC2 (configuration not stated)	> 30000
2.6	3000	O=c1c2c(oc(O)c1C(c1cccc(NS(=O)(=O)c3cccc(Br)c3)c1)C1CC1)CCCCCC2 (configuration not stated)	> 30000
4	–	CCCS(=O)(=O)Nc1cccc(C(c2c(O)c3c(oc2=O)CCCCCC3)C2CC2)c1 (configuration not stated)	–
36	–	O=c1c2c(oc(O)c1C(c1cccc(S(=O)(=O)Nc3ccccc3)c1)C1CC1)CCCCCC2 (configuration not stated)	–
–	> 10000	CC(C)C(c1cccc(NS(=O)(=O)c2cccnc2)c1)c1c(O)c2c(oc1=O)CCCCCC2 (configuration not stated)	> 30000
–	> 10000	O=c1c2c(oc(O)c1[C@@H](c1cccc(NS(=O)(=O)c3ccccc3)c1)C1CC1)CCCCCC2	> 30000
3	3800	O=c1c2c(oc(O)c1C(c1cccc(NS(=O)(=O)c3cccc(C(F)(F)F)c3)c1)C1CC1)CCCCCC2 (configuration not stated)	> 30000
0.6	> 3000	N#Cc1cccc(S(=O)(=O)Nc2cccc(C(c3c(O)oc4c(c3=O)CCCCCC4)C3CC3)c2)c1 (configuration not stated)	> 30000
9.3	–	O=c1c2c(oc(O)c1C(c1cccc(NS(=O)(=O)c3ccccc3Cl)c1)C1CC1)CCCCCC2 (configuration not stated)	> 30000
13	–	O=c1c2c(oc(O)c1C(c1cccc(NS(=O)(=O)Cc3ccccc3)c1)C1CC1)CCCCCC2 (configuration not stated)	–
10	–	CCS(=O)(=O)Nc1cccc(C(c2c(O)c3c(oc2=O)CCCCCC3)C2CC2)c1 (configuration not stated)	–
3	–	O=c1c2c(oc(O)c1C(c1cccc(NS(=O)(=O)/C=C/c3ccccc3)c1)C1CC1)CCCCCC2 (configuration not stated)	–
> 200	–	Cc1cccc(C)c1S(=O)(=O)Nc1cccc(C(c2c(O)c3c(oc2=O)CCCCCC3)C2CC2)c1 (configuration not stated)	> 30000
> 200	–	O=c1c2c(oc(O)c1C(c1cccc(NS(=O)(=O)c3c(Cl)cccc3Cl)c1)C1CC1)CCCCCC2 (configuration not stated)	> 30000
–	5500	O=c1c2c(oc(O)c1C(c1cccc(NS(=O)(=O)c3ccccc3)c1)C1CC1)CCCCCC2 (configuration not stated)	> 30000
–	2600	O=c1c2c(oc(O)c1[C@H](c1cccc(NS(=O)(=O)c3ccccc3)c1)C1CC1)CCCCCC2	> 30000

From ChEMBL document CHEMBL1129987, “Structure-based design of nonpeptidic HIV protease inhibitors: the sulfonamide-substituted cyclooctylpyramones” (J Med Chem, 1997)
